Assay results of several laboratories.
Each line is one published result; the experiments were not run side by side.
Cell line: K562

CCOC(=O)CCC1=CC2C=CC=CC1C2C1CCCCC1=O (centres unmarked) — IC50 (cell growth or viability; flow cytometry): 21 nM
CCCCN(Cc1ccc(C(=O)NO)cc1)C(=O)Nc1ccccc1 — IC50 (cell growth or viability; ATP luminescence; 72 h): 2260 nM
CCCCc1ccc2[nH]c(NC(=O)OC)nc2c1 — IC50 (cell growth or viability; CCK-8; 72 h): 61.2 nM
C[C@H](O)C(=O)CCCCCCC(=O)Nc1cccc(-c2cn(-c3ccccc3)nn2)c1 — IC50 (cell growth or viability; thymidine uptake): 7120 nM
COc1ccc(/C=C\c2cc(OC)c(OC)c(OC)c2)cc1O — IC50 (cell growth or viability): 5 nM
N#CCCCC1=CC2C=CC=CC1C2C1CCCCC1=O (centres unmarked) — IC50 (cell growth or viability; flow cytometry): 31 nM
COc1cc(C=NNc2ncnc3c2cnn3-c2ccccc2)ccc1O — IC50 (cell growth or viability; XTT; 72 h): 3240 nM
CC(=O)O[C@@H]1OC=C2[C@@H](OC(C)=O)C[C@H]3[C@]4(C)CC[C@H]5C(C)(C)CCC[C@]5(C)[C@H]4C[C@@H](O)[C@]3(C)[C@H]21 — IC50 (NF-κB activity; inhibitor; luciferase; TNF-stimulated): 6000 nM
CCCCC1=CC2C=CC=CC1C2C1CCCCC1=O (centres unmarked) — IC50 (cell growth or viability; flow cytometry): 29 nM
CN1c2ccccc2C(=O)N2[C@H](C(=O)Nc3ccc(C(=O)Nc4ccccc4N)cc3)Cc3c([nH]c4ccccc34)[C@@H]12 — IC50 (cell growth or viability): 1900 nM
Cc1cc(NCCCCCCCNc2cc(C)nc3cc(N)ccc23)c2ccc(N)cc2n1 — IC50 (cell growth or viability; XTT; 96 h): 13000 nM
COC(=O)Nc1nc2ccc(Oc3ccc(NC(=O)Nc4cc(C(F)(F)F)ccc4F)cc3)cc2s1 — IC50 (cell growth or viability; XTT; 72 h): 81 nM
CC[C@@H](C)[C@H](N)C(=O)N1Cc2ccccc2C1 — IC50 (cell growth or viability; ATP luminescence): > 60000 nM
O=C1CCCCC1C1C2C=CC=CC1/C(=C/Cc1ccccc1)C2 (centres unmarked) — IC50 (cell growth or viability; flow cytometry): 38 nM
O=C1NC(=NCc2cccs2)S/C1=C\c1ccc2ncccc2c1 — IC50 (cell growth or viability): > 10000 nM
N#CCCC1=CC2C=CC=CC1C2C1CCCCC1=O (centres unmarked) — IC50 (cell growth or viability; flow cytometry): 57 nM
CC(C)C[C@H](NC(=O)[C@H](Cc1ccccc1)NC(=O)c1cnccn1)B(O)O — IC50 (cell growth or viability; ATP luminescence): 5.6 nM
